Assay outcomes from PubChem.
hERG protect: hERG rescue from dofetilide block, primary screen, cell-based, CHO-hERG, FluxOR thallium flux, dofetilide IC70; hit rate 0.51% among 310,000; Voltage-gated inwardly rectifying potassium channel KCNH2 (Homo sapiens), Q12809; dofetilide IC70 present; activation (rescue from dofetilide block), less the hit threshold, % at 10 µM;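 active = activation above the mean of controls blocked by dofetilide plus 5 SD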;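 also: thallium influx through hERG after potassium depolarization seen as dye fluorescence rise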
KCNQ1 block: inhibitors of human KCNQ1 channel, primary screen, cell-based, thallium flux, high-throughput; Potassium voltage-gated channel subfamily KQT member 1 (Homo sapiens), P51787; CHO-K1 KCNQ1, FluxOR thallium flux fluorescence; hits give high values; B-score at 10 µM; hit rate 1.3% among 310,000;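 active = compounds whose thallium flux B-score, printed positive for inhibition, exceeds three library SD while starting fluorescence stays within three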;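 also: channel opened by potassium depolarization with thallium stimulus after 20 min compound exposure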
KCNK9 inh: KCNK9 potassium channel inhibitors, primary screen, HEK293 cells, thallium flux | AID 488922, 2010 | B-score at 10 µM | hit rate 1.2% among 310,000 | Potassium channel subfamily K member 9 (Homo sapiens), Q9NPC2 | FluxOR thallium flux fluorescence; hits give low values;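 active = ratio B-score over 3 SD below the library mean, with starting fluorescence within 5 SD of its mean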;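 also: negative B-score means less thallium flux so channel inhibition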
Target sequence (Q9NPC2 whole entry, looked up): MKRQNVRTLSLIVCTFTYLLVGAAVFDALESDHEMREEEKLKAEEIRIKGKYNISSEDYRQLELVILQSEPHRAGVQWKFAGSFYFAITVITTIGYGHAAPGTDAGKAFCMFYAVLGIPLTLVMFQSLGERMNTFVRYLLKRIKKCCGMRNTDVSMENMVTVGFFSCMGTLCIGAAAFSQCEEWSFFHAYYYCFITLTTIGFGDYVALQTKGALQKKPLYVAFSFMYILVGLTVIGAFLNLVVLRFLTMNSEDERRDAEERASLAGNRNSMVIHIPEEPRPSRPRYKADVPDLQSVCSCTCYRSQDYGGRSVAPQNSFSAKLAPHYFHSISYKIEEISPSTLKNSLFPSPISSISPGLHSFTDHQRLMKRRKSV
KCNQ1 pot: potentiators or activators of KCNQ1 channel, primary screen, cell-based, thallium flux, high-throughput | CHO-K1 KCNQ1, thallium flux FluxOR fluorescence; hits give high values | B-score at 10 µM | hit rate 0.35% among 310,000 | AID 2648, 2010;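 active = fluorescence ratio B-score, a plate-corrected score, at least three library SD, with initial intensity B-score within 5 SD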
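Medium – assay buffer, equal DMSO in all wells · Material – CHO-K1 cell line with stable KCNQ1 potassium channel expression · Signal – kinetic FluxOR thallium fluorescence, 10-s 1-Hz baseline, 110-s post-stimulus read · Compound – single concentration per compound, DMSO matched to controls · Schedule – 37 °C overnight plating, 90-min dark dye load, 20-min compound pretreatment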
KCNK3 block: human KCNK3 channel inhibitors, primary screen, CHO cells, FluxOR thallium flux, B-score; Potassium channel subfamily K member 3 (Homo sapiens), O14649; FluxOR fluorescence; hits give low values; B-score at 10 µM; hit rate 0.84% among 340,000;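 active = B-score under library mean minus 4 SD, starting fluorescence ratio at most library mean plus 5 SD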;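 also: more negative B-score means stronger inhibition of thallium flux through KCNK3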
KCNK9 block conf: KCNK9 potassium channel inhibitors, confirmation, HEK293 cells, thallium flux, duplicate. shares compounds with KCNK9 inh. FluxOR thallium flux fluorescence. inhibition, % at 10 µM. hit rate 43% among 4,900. AID 492992, 2010;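 active = thallium signal inhibited by more than 5 SD of the compound-free buffer control wells, on both duplicate plates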;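 also: 0% = assay buffer control wells without compound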
Kir21 sel: mouse Kir2.1 channel inhibition, confirmation, selectivity assay for KCNK9 modulator project, cell-based, HEK293, thallium flux. shares compounds with KCNK9 inh. Kir2.1 cells, FluxOR thallium flux fluorescence. inhibition, % at 10 µM. hit rate 4% among 4,900;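 active = thallium signal drop more than 5 SD beyond the mean of the no-compound control wells, seen in both duplicate plates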;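 also: signal is fluorescence rise after thallium addition divided by baseline fluorescence; plate controls were assay buffer only for no effect and full block by chlorpromazine control for full effect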
HEK293 Tl ctr: thallium flux in non-induced HEK293 cells, confirmation, counter-screen for KCNK9 inhibitor project, cell-based, second counter screen, non-induced KCNK9-HEK293. inhibition, % at 10 µM. AID 492997, 2010. shares compounds with KCNK9 inh. FluxOR thallium flux. hit rate 40% among 4,900;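 active = thallium signal drop beyond 5 SD of the untreated control mean, on both duplicate plates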;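 also: plate controls were buffer only IC0 wells for no effect and SID17386958 at its maximal inhibitory level for full effect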
Numbers without * were called inactive; i = inactive; · = no result shown. In the library only some 3.1% were active in any assay of this set; here they are far more common.

SMILES | hERG protect | KCNQ1 block | KCNK9 inh | KCNQ1 pot | KCNK3 block | KCNK9 block conf | Kir21 sel | HEK293 Tl ctr
O=C(NC(=S)NN1CCOCC1)c1cc(Br)ccc1Cl | · | · | · | · | i | · | · | ·
CCOCc1c(C(=O)NCc2ccccc2CN2CCCC2)oc2ccccc12 | · | · | · | · | i | · | · | ·
CC(=O)Nc1sc2c(c1C#N)CCN(Cc1ccccc1)C2 | -3 | i | i | i | i | · | · | ·
COc1ccc(-c2n[nH]c3c2CN(C(=O)c2ccccc2)CC3)cc1 | -9 | i | i | i | i | i | i | i
Cc1nn(C(C)C)c(C)c1CN1CCCC(C(=O)c2cccc(OC(C)C)c2)C1 (stereo unspecified) | -9 | i | i | i | i | i | i | i
CSc1nnc(Cc2sc(-c3ccccc3)nc2-c2ccccc2)o1 | -8 | i | -8.1* | i | i | i | i | 25%*
Cc1ccc(SCC(=O)NNC(=O)CNC(=O)c2ccc(Br)cc2)cc1 | · | · | · | · | i | · | · | ·
O=C(Nc1ncccn1)c1cc(-c2cccc(Br)c2)nc2ccccc12 | -4 | i | i | i | i | · | · | ·
Cc1cc2ccccn2c1C(=O)c1ccc(Cl)cc1 | -7 | i | i | i | i | · | · | ·
CC(=O)c1cccc(NC(=S)Nc2ccn(Cc3cccc4ccccc34)n2)c1 | -4 | i | i | i | i | i | i | i
CCOC(=O)c1c(C)[nH]c(N=Nc2cccc(OC)c2)c1C | -19 | i | -12* | i | i | 62%* | i | i
CCOc1cc(CN2CCCC(C(=O)c3cccc(C(F)(F)F)c3)C2)ccc1O (stereo unspecified) | -20 | i | i | i | i | i | i | i
COC(=O)c1ccc(C(=O)OC)c(NC(=O)CN(C)Cc2cccc(Cl)c2Cl)c1 | -12 | i | -12* | i | i | 80%* | i | 46%*
O=C(c1cc(-c2ccc(Cl)cc2)n(-c2ccc(Cl)c(Cl)c2)n1)N1CCOCC1 | -6 | i | i | i | i | · | · | ·
O=C(NNc1nc2c(F)cccc2s1)c1cc(=O)c2ccccc2o1 | 4 | i | i | i | i | · | · | ·
CC1Oc2ccccc2N(CC(=O)NCCc2ccccc2)C1=O (stereo unspecified) | -2 | i | i | i | i | · | · | ·
COc1ccc(/C=N\NC(=O)c2ccccc2F)cc1COc1ccc(F)cc1F | -10 | i | i | i | i | · | · | ·
CCOC(=O)c1c(C)c(C(=O)N2CCc3ccccc3C2)c(C)n1CC | -13 | i | i | i | i | i | i | i
Clc1cccc(NCc2nnc(SCc3ccc(Cl)cc3Cl)o2)c1 | -6 | i | i | i | i | i | i | 32%*
CCC(C)(C(=O)NC1CCCCC1)N(C(=O)CNC(C)=O)c1c(C)n(C)n(-c2ccccc2)c1=O (stereo unspecified) | -13 | i | i | i | i | · | · | ·
Cc1nc(NC(=O)c2ccco2)sc1-c1csc(Nc2ccc(Cl)cc2Cl)n1 | -7 | i | i | i | i | · | · | ·
Cc1nc(C)c(-c2ccc(SCc3ccc(Cl)cc3)nn2)s1 | -9 | i | i | i | i | i | i | i
CSCC(=O)Nc1ccc(F)c(Cl)c1 | -7 | i | i | i | i | i | i | i
COc1ccc(-c2ocnc2C(=O)NCc2nn(-c3ccccc3)nc2C)cc1 | -12 | i | i | i | i | i | i | i
Cc1cccc(/C=C2/C(=O)/C(=C/c3ccccc3C)C3CCC2N3C)c1 (stereo unspecified) | -8 | i | i | i | i | i | i | i
SMILES | hERG protect | KCNQ1 block | KCNK9 inh | KCNQ1 pot | KCNK3 block | KCNK9 block conf | Kir21 sel | HEK293 Tl ctr
Cc1cc(OCCn2nc(C(=O)O)c3ccccc3c2=O)ccc1C(C)C | -9 | i | i | i | i | i | i | i
O=C(Oc1ccc2ccc(=O)oc2c1)c1ccc([N+](=O)[O-])cc1 | -11 | i | -15* | i | i | 40%* | i | i
CCN(C(=O)c1ccc2c(Cl)c3c(nc2c1)CCC3)c1ccc(C)c(C)c1 | -16 | i | i | i | i | i | i | i
CC(=O)Nc1sc(C)c(C)c1C(=O)OCC(=O)NC(C)c1ccccc1 (stereo unspecified) | · | · | · | · | i | · | · | ·
COc1cc(OC)c(C2N(c3ccc(Cl)cc3)C(=O)C3CCCN32)cc1OC (stereo unspecified) | -6 | i | i | i | i | · | · | ·
COc1ccccc1/C=C/C1(C(=O)NC2CCCC2)CC(=O)N1c1ccc(C)cc1 (stereo unspecified) | -21 | i | -9.8* | i | i | i | i | 40%*
CCCCNC(=O)c1onc(CSc2cccc3ccccc23)c1C(=O)O | -14 | i | i | i | i | i | i | i
Cc1ccc(Cl)cc1NS(=O)(=O)Cc1ccccc1 | -6 | i | i | i | i | i | i | i
O=C(c1ccc(Cl)cc1)C1CCCN(Cc2cccn2-c2ccccn2)C1 (stereo unspecified) | -20 | i | i | i | i | i | i | i
Cc1cc(C(=O)NCC(=O)Nc2ccc(F)c(F)c2)c(C)o1 | · | · | · | · | i | · | · | ·
COc1ccc(-c2csc(NC(=O)c3ccco3)n2)cc1 | -4 | i | -8.7* | i | i | i | i | i
COc1ccccc1Nc1nc(NCC(C)C)nc(N)c1[N+](=O)[O-] | -8 | i | i | i | i | · | · | ·
COc1cc(CNCCO)cc(Cl)c1OCc1ccc(Cl)cc1Cl | -20 | i | -8.7* | i | i | 46%* | 62%* | i
S=C(NCCc1ccccn1)Nc1ccc(Cl)c(Cl)c1 | -6 | i | i | i | i | · | · | ·
CC(C)(C)Cc1nnc(NC(=O)CSc2ccccc2)s1 | -4 | i | i | i | i | · | · | ·
O=C(OCC(=O)N1CCCCCC1)c1ccc(Cl)c(S(=O)(=O)N2CCCC2)c1 | -4 | i | i | i | i | i | i | i
O=C(Nc1cccnc1)Nc1cccc(F)c1 | -6 | i | i | i | i | · | · | ·
Nc1ccc(C23CC4CC(CC(CO)(C4)C2)C3)cc1 | -8 | i | i | i | i | · | · | ·
